Results reported in ChEMBL document CHEMBL1155553, “Design and synthesis of alpha-ketoamides as cathepsin S inhibitors with potential applications against tumor invasion and angiogenesis” (J Med Chem, 2010).
The source made the active and inactive calls. No cut-off for these calls is given here.

Experiments:
[1] = biological target: Cathepsin B (Homo sapiens) (UniProt P07858); assay: Inhibition of cathepsin B assessed as proteolytic activity at 40 nM by fluorimetric assay; set-up: Activity: scale not given: the % may be the effect or the level left
[2] = Cytotoxicity against human CL1-5 cells by MTT assay; type: cell-based
Method in brief: (§1)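 Overall cytotoxicity measured by MTT proliferation assay, compounds tested at concentrations up to 50 μM.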

[3] = biological target: Procathepsin L (Homo sapiens) (UniProt P07711); assay: Inhibition of cathepsin L assessed as proteolytic activity at 40 nM by fluorimetric assay; set-up: Activity: scale not given: the % may be the effect or the level left
Procathepsin L (Homo sapiens), sequence (P07711 114-333 limits assumed): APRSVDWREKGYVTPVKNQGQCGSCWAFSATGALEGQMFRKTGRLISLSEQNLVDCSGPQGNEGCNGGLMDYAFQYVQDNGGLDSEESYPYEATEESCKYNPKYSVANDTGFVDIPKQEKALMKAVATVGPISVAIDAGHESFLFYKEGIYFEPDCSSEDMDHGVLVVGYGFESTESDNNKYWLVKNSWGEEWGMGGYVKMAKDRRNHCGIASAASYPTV

HUVEC [4] = assay: Cytotoxicity against HUVEC by MTT assay; type: cell-based; details: Homo sapiens; method in brief: as §1
Cathepsin S [5] = biological target: T1, Cathepsin S (Homo sapiens, UniProt P25774); assay: Inhibition of human recombinant cathepsin S expressed in Escherichia coli BL21 (DE3) after 10 mins by fluorescence assay
Target sequence in this assay (P25774 whole entry): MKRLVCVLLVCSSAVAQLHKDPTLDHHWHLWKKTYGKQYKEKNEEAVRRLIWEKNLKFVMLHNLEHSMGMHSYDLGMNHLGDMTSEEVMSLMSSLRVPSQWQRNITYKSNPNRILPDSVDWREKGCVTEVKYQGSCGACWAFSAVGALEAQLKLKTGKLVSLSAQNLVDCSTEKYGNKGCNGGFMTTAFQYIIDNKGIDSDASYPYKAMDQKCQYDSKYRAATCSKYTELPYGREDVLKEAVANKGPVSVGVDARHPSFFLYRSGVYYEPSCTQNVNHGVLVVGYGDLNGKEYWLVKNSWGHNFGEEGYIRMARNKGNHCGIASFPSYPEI

[6] = Antiinvasive activity in human CL1-5 cells assessed as cellular migration after 24 hrs by fluorescence assay relative to control; type: functional; set-up: concentration or dose not given beside the values
HUVEC [7] = assay: Antiinvasive activity in VEGF-stimulated HUVEC assessed as cellular migration after 24 hrs by fluorescence assay relative to control; type: functional, Homo sapiens; set-up: concentration or dose not given beside the values
Cathepsin S [8] = biological target: T1, Cathepsin S; assay: Competitive inhibition of human recombinant cathepsin S expressed in Escherichia coli BL21 (DE3) after 15 mins by Lineweaver-Burke plot analysis
Target sequence in this assay (P25774 115-331 limits assumed): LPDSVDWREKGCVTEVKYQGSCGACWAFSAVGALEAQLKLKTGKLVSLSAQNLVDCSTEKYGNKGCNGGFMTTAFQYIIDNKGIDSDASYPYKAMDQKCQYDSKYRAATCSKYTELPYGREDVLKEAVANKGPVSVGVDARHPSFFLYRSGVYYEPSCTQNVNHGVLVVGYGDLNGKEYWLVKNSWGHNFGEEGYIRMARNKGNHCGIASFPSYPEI

HUVEC [9] = assay: Antiangiogenic activity in VEGF-stimulated HUVEC assessed as capillary tube formation after 16 hrs by photographic analysis; type: functional, Homo sapiens
Method in brief: (§2)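 HUVEC plated on Matrigel-coated wells, treated with α-ketoamide in presence of VEGF (20 ng/mL); after 16 h incubation cultures photographed and capillary tubes (branch points) counted under microscope at 100× magnification. Tube formation expressed relative to DMSO control; mean ± SD from three separate experiments.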

[10] = Cytotoxicity against human CL1-5 cells assessed as maximal tolerated dose by MTT assay; type: cell-based; details: read-out: MTD
Method in brief: (§3)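 MTT proliferation read-out for overall cytotoxicity of the α-ketoamides. Compounds were tested at concentrations up to 50 μM. Both cell types express high levels of Cat S.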

Cathepsin S [11] = biological target: T1, Cathepsin S; assay: Inhibition of cathepsin S-mediated cleavage of fibronectin by cell-based ECM degradation assay
Target sequence in this assay (P25774 115-331 limits assumed): as above

[12] = Cytotoxicity against HUVEC assessed as maximal tolerated dose by MTT assay; type: cell-based; details: human, read-out: MTD; method in brief: as §3
HUVEC [13] = assay: Antiangiogenic activity in VEGF-stimulated HUVEC assessed as inhibition of capillary tube formation after 16 hrs by photographic analysis; type: functional, Homo sapiens; set-up: scale not given: the % may be the effect or the level left; method in brief: as §2
[14] = Antiinvasive activity in human CL1-5 cells after 24 hrs by fluorescence assay; type: functional
Method in brief: (§4)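 CL1-5 lung adenocarcinoma cells (2 × 10⁵ per well) treated with compound; control wells received DMSO (10 μL) in medium (2 mL). Cell traversal/invasion expressed as percent of DMSO control (set 100%); mean ± SD from hexaplicate experiments.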

[15] = Antiinvasive activity in human CL1-5 cells assessed as cellular invasion after 24 hrs by fluorescence assay; type: functional; method in brief: as §4

Structure (SMILES)	IC50 (Cathepsin S [5])	IC50 [2]	IC50 (HUVEC [4])	Activity [6]	Activity (HUVEC [7])	further results
CCOC(=O)CNC(=O)C(=O)C(COCc1ccccc1)NC(=O)[C@H](CC1CCCCC1)NC(=O)N1CCOCC1 (some centres undefined)	4.4 nM	> 50000 nM	> 50000 nM	51%	87%	Activity [1]: 102%; Activity [3]: 3.2%; inhibition (Cathepsin S [8]): Active
CCOC(=O)CNC(=O)C(=O)C(COCc1ccccc1)NC(=O)[C@H](CC1CCCCC1)NC(=O)c1cc(SC)ccc1Cl (some centres undefined)	3.6 nM	32000 nM	> 50000 nM	65%	–	Activity [1]: 92%; Activity [3]: 17.4%
CCCCCC1OC(=O)C(C(=O)N[C@@H](CC2CCCCC2)C(=O)NC(COCc2ccccc2)C(=O)C(=O)NCC(=O)OC)=CC1C (some centres undefined)	42.3 nM	–	–	119%	99%	–
CCOC(=O)CNC(=O)C(=O)C(COCc1ccccc1)NC(=O)[C@H](CC1CCCCC1)NC(=O)CC(c1ccccc1)(c1ccccc1)c1ccccc1 (some centres undefined)	> 100 nM	> 50000 nM	–	–	–	–
CCOC(=O)CNC(=O)C(=O)[C@H](COCc1ccccc1)NC(=O)[C@H](CC1CCCCC1)NC(=O)C(=O)c1cccs1	6.6 nM	> 50000 nM	36000 nM	56%	57%	Activity (HUVEC [9]): 64%; MNTC [10]: 10 µM; inhibition (Cathepsin S [11]): Dose-dependent effect; MNTC [12]: 10 µM; Activity (HUVEC [13]): 36%; Activity [14]: 82%; Activity [15]: 18%
CCOC(=O)CNC(=O)C(=O)C(COCc1ccccc1)NC(=O)[C@H](CC1CCCCC1)NC(=O)c1ccc(OC(C)=O)cc1 (some centres undefined)	2 nM	> 50000 nM	> 50000 nM	69%	27%	Activity [1]: 91%; Activity [3]: 0.4%
CCOC(=O)CNC(=O)C(=O)C(COCc1ccccc1)NC(=O)[C@H](CC1CCCCC1)NC(=O)C1(C)CC1 (some centres undefined)	3.4 nM	> 50000 nM	35000 nM	101%	95%	–
CCOC(=O)CNC(=O)C(=O)C(COCc1ccccc1)NC(=O)[C@H](CC1CCCCC1)NC(=O)/C=C/c1cc(OC)ccc1OC (some centres undefined)	3.8 nM	> 50000 nM	–	81%	59%	–
CCOC(=O)CNC(=O)C(=O)C(COCc1ccccc1)NC(=O)[C@H](CC1CCCCC1)NC(=O)c1ccc(C(=O)OC)c(N)c1 (some centres undefined)	5.8 nM	> 50000 nM	> 50000 nM	53%	49%	Activity [1]: 84%; Activity [3]: 8%; Activity (HUVEC [9]): 43%; inhibition (Cathepsin S [11]): Dose-dependent effect; Activity (HUVEC [13]): 57%; Activity [14]: 67%; Activity [15]: 33%
CCOC(=O)CNC(=O)C(=O)C(COCc1ccccc1)NC(=O)[C@H](CC1CCCCC1)NC(=O)c1cc(Br)ccc1NC(=O)OC(C)(C)C (some centres undefined)	23.8 nM	–	–	76%	86%	–
CCOC(=O)CNC(=O)C(=O)C(COCc1ccccc1)NC(=O)[C@H](CC1CCCCC1)NC(=O)c1ccc(Cl)c(NC(=O)OC(C)(C)C)c1 (some centres undefined)	15.7 nM	42000 nM	48000 nM	50%	48%	–
CC(C)C[C@H](NC(=O)[C@H]1O[C@@H]1C(=O)O)C(=O)NCCCCN=C(N)N	–	–	–	–	–	inhibition [1]: 75%; inhibition [3]: -1.3%
CCOC(=O)CNC(=O)C(=O)[C@H](COCc1ccccc1)NC(=O)[C@H](CC1CCCCC1)NC(=O)c1cc(F)ccc1F	11.5 nM	–	–	48%	34%	–
CCOC(=O)CNC(=O)C(=O)C(COCc1ccccc1)NC(=O)[C@H](CC1CCCCC1)NC(=O)Cc1cccs1 (some centres undefined)	7.2 nM	> 50000 nM	39000 nM	67%	59%	–
CCOC(=O)CNC(=O)C(=O)[C@H](COCc1ccccc1)NC(=O)[C@H](CC(C)C)NC(=O)c1cccc2c1C(=O)c1ccccc1-2	8.8 nM	23000 nM	30000 nM	50%	55%	Activity (HUVEC [9]): 88%; MNTC [10]: 10 µM; inhibition (Cathepsin S [11]): Dose-dependent effect; MNTC [12]: 10 µM; Activity (HUVEC [13]): 32%; Activity [14]: 68%; Activity [15]: 32%
CCOC(=O)CNC(=O)C(=O)C(COCc1ccccc1)NC(=O)[C@H](CC1CCCCC1)NC(=O)C1=CC(=O)CC(C)(C)O1 (some centres undefined)	4.3 nM	> 50000 nM	37000 nM	98%	89%	–
CCOC(=O)CNC(=O)C(=O)C(COCc1ccccc1)NC(=O)[C@H](CC1CCCCC1)NC(=O)c1ccc(C(=O)OC)c(NC(=O)OC(C)(C)C)c1 (some centres undefined)	49.2 nM	36000 nM	47000 nM	51%	82%	Activity [1]: 89%; Activity [3]: 8.7%
CCOC(=O)CNC(=O)C(=O)C(COCc1ccccc1)NC(=O)[C@H](CC1CCCCC1)NC(=O)c1cc2ccccc2n1C (some centres undefined)	7.1 nM	–	–	69%	55%	–
CCOC(=O)CNC(=O)C(=O)C(COCc1ccccc1)NC(=O)[C@H](CC1CCCCC1)NC(=O)CCC(=O)c1ccc2ccc3cccc4ccc1c2c34 (some centres undefined)	> 100 nM	–	–	–	–	–
CCOC(=O)CNC(=O)C(=O)C(COCc1ccccc1)NC(=O)[C@H](CC1CCCCC1)NC(=O)Cc1cccc2ccccc12 (some centres undefined)	5.7 nM	–	–	41%	54%	–
CCOC(=O)CNC(=O)C(=O)C(COCc1ccccc1)NC(=O)[C@H](CC1CCCCC1)NC(=O)c1cncc(C)n1 (some centres undefined)	6.1 nM	–	–	60%	62%	–
N#C[C@H](COCc1ccccc1)NC(=O)[C@H](CC1CCCCC1)NC(=O)N1CCOCC1	–	> 50000 nM	> 50000 nM	67%	83%	Activity [1]: 104%; Activity [3]: 44.8%

Now from value to molecule, other results behind:

IC50 (Cathepsin S [5])	Structure (SMILES)	IC50 [2]	IC50 (HUVEC [4])	Activity [6]	Activity (HUVEC [7])	further results
6.2 nM	CCOC(=O)CNC(=O)C(=O)C(COCc1ccccc1)NC(=O)[C@H](CC1CCCCC1)NC(=O)c1ccc(C)cc1 (some centres undefined)	–	–	55%	55%	–
6.2 nM	CCOC(=O)CNC(=O)C(=O)[C@H](COCc1ccccc1)NC(=O)[C@H](CC1CCCCC1)NC(=O)c1cc(Br)ccc1N	–	–	52%	69%	–
8 nM	CCOC(=O)CNC(=O)C(=O)C(COCc1ccccc1)NC(=O)[C@H](CC1CCCCC1)NC(=O)c1cc(Cl)ccc1[N+](=O)[O-] (some centres undefined)	> 50000 nM	> 50000 nM	76%	68%	–
2.1 nM	CCOC(=O)CNC(=O)C(=O)C(COCc1ccccc1)NC(=O)[C@H](CC1CCCCC1)NC(=O)c1ccc(Cl)c(N)c1 (some centres undefined)	> 50000 nM	> 50000 nM	68%	46%	–
5.9 nM	CCOC(=O)CNC(=O)C(=O)C(COCc1ccccc1)NC(=O)[C@H](CC1CCCCC1)NC(=O)c1cccc(F)c1F (some centres undefined)	–	–	115%	107%	–
2.3 nM	CCOC(=O)CNC(=O)C(=O)C(COCc1ccccc1)NC(=O)[C@H](CC1CCCCC1)NC(=O)c1ccc(Br)o1 (some centres undefined)	–	–	80%	76%	–
5.6 nM	CCOC(=O)CNC(=O)C(=O)C(COCc1ccccc1)NC(=O)[C@H](CC1CCCCC1)NC(=O)c1cccc(C)c1[N+](=O)[O-] (some centres undefined)	–	–	79%	83%	–
3.1 nM	CCOC(=O)CNC(=O)C(=O)C(COCc1ccccc1)NC(=O)[C@H](CC1CCCCC1)NC(=O)c1cc(OC)ccc1[N+](=O)[O-] (some centres undefined)	> 50000 nM	39000 nM	95%	98%	–
10.3 nM	CCOC(=O)CNC(=O)C(=O)C(COCc1ccccc1)NC(=O)[C@H](CC1CCCCC1)NC(=O)c1ccc([N+](=O)[O-])s1 (some centres undefined)	> 50000 nM	48000 nM	64%	56%	–
22.8 nM	CCOC(=O)CNC(=O)C(=O)C(COCc1ccccc1)NC(=O)[C@H](CC1CCCCC1)NC(=O)c1cc(Cl)cc([N+](=O)[O-])c1 (some centres undefined)	> 50000 nM	> 50000 nM	80%	73%	–
1.9 nM	CCOC(=O)CNC(=O)C(=O)C(COCc1ccccc1)NC(=O)[C@H](CC1CCCCC1)NC(=O)c1cccc([N+](=O)[O-])c1 (some centres undefined)	> 50000 nM	> 50000 nM	67%	39%	Activity [1]: 97%; Activity [3]: 2.9%
